The record followed here is ChEMBL document CHEMBL3407348, “Antileishmanial activity of quinazoline derivatives: synthesis, docking screens, molecular dynamic simulations and electrochemical studies” (Eur J Med Chem, 2015).

The subject of series [1] is Leishmania mexicana. As to the kind of experiment: Antiparasitic activity against Leishmania mexicana MHOM/BZ/61/M379 assessed as oxygen consumption at 5.74 mM during 1 hr by fluorescence assay (reference value: 100%). The series is classed as functional. A digest of the protocol: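 Promastigotes (5 × 10⁶) were placed in microplate wells containing an oxygen-sensitive fluorophore with the test agent for 1 or 2 h. Oxygen consumption was read as fluorescence on a plate reader and expressed relative to untreated parasites (100%). Sodium cyanide served as the mitochondrial-damage control and dithionite as the oxygen-abolition control. Run in triplicate, with at least four independent experiments.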

Series [2] has as its system Leishmania mexicana. The series is described as follows: Antiparasitic activity against promastigote form of Leishmania mexicana MHOM/BZ/61/M379 at 100 uM after 24 hrs by haemocytometer. The class given is functional. To be noted: for inhibition at 100 µM: MHOM/BZ/61/M379, 72 h, in the assay text read “72 hrs” for “24 hrs”. A digest of the protocol: (§1)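 Promastigotes were grown in DMEM with L-glutamine and 4,500 mg/L glucose, without bicarbonate, plus 10% fetal calf serum. Serial compound dilutions (1:10 compound:medium) were mixed with an equal volume of 2 × 10⁶ parasites/mL at 26 °C. Parasites were counted by hemacytometer in triplicate. Growth inhibition was expressed as a percentage of the no-drug control, with 100 µM used for the initial screen.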

In series [3] the target is Bifunctional dihydrofolate reductase-thymidylate synthase (Leishmania major, UniProt P07382). The series is described as follows: Binding affinity to Leishmania major DHFR.
Sequence of Bifunctional dihydrofolate reductase-thymidylate synthase (P07382 whole entry): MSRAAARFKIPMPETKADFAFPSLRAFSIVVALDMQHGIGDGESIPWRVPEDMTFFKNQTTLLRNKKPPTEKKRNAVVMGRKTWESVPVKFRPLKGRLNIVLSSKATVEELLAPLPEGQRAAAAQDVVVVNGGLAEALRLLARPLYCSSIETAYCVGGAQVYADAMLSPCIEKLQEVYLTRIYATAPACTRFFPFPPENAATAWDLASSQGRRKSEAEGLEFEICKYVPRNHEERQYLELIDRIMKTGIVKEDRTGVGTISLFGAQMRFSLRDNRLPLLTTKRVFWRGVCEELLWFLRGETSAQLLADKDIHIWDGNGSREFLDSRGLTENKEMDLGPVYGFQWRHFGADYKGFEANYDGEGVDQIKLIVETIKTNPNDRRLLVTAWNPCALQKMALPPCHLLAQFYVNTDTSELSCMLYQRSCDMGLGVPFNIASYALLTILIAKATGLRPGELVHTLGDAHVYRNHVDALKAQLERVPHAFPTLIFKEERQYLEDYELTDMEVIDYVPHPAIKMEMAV
The nature of series [4]: Retention time of the compound. The series is classed as physicochemical. A digest of the protocol: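 Reverse-phase HPLC on an RP-amide column (150 × 4.6 mm, 5 µm) with guard column. Mobile phase was 10 mM phosphate buffer pH 3.3 and acetonitrile (60:40 v/v) at 1.00 mL/min and 30 °C, with an 8 min run. UV detection at 240 and 272 nm.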
Series [5] addresses T1, Pteridine reductase 1 (Leishmania major, UniProt Q01782).
T1 sequence (Q01782 whole entry): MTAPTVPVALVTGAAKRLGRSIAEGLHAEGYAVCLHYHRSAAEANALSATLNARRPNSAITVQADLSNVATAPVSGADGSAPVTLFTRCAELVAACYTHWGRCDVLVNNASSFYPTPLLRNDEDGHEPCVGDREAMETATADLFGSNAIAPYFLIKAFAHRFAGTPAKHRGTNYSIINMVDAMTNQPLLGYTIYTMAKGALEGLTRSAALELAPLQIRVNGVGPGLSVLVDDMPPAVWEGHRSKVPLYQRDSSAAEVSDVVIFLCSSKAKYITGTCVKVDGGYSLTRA

Series [6] in a line: physchem. Particulars: phosphate buffered saline, pH 7.4.
Series [7] deals with Leishmania mexicana. As to the kind of experiment: Antiparasitic activity against promastigote form of Leishmania mexicana MHOM/BZ/61/M379 after 72 hrs by haemocytometer. Particulars: MHOM/BZ/61/M379, 72 h.
Series [8] concerns Leishmania mexicana. To be noted: MHOM/BZ/61/M379, 100 uM.
The subject of series [9] is Leishmania mexicana. To be noted: MHOM/BZ/61/M379, 100 uM. This is another data set of the same source.
Series [10] in a line: in vitro. Particulars: mouse, L929 cells.
For series [11], the system named is Leishmania mexicana. As to the kind of experiment: Antiparasitic activity against promastigote form of Leishmania mexicana MHOM/BZ/61/M379 after 24 hrs by haemocytometer. The class given is functional, organism-based. A digest of the protocol: as §1

≈ marks a conversion by molar mass, not a printed value.

For the molecule `O=S([O-])S(=O)[O-].[Na+].[Na+]`, the Activity in [1] is reported as 175.9%.

For the molecule `COc1ccc(CNc2ccc3nc(N)nc(N)c3c2)cc1`, the inhibition at 100 µM in series [2] worked out at 100%. Moreover, the values for the Kd in [3] and in [5] were 1.58 µM and 2.85 µM, respectively. Further, the Retention_time in [4] stood at 3.081 min. This molecule came in with a solubility in series [6] of 0.25 mg/mL (≈ 846 µM). Moreover, in [7], the IC50 stood at 14.6 µM.

Take `Nc1nc(N)c2cc([N+](=O)[O-])ccc2n1`: the equilibrium dissociation constant (Kd) in [3] stood at 15.8 µM; in [5], 0.261 µM.

For `COc1cc(Cc2cnc(N)nc2N)cc(OC)c1OC` [TRIMETHOPRIM], 100 µM produced 30% inhibition in series [2]. Besides, the values for the survival in series [8] and in series [9] were 70% and 100%, respectively. Moreover, the IC50 in series [7] is > 100 µM.

As to `Nc1ccc2nc(N)nc(N)c2c1` [QUINAZOLINE-2,4,6-TRIAMINE], in series [2], the inhibition at 100 µM stood at 0%. In addition, the values for the Kd in series [3] and in [5] were 84 µM and 58.8 µM, respectively. Further, the solubility in series [6] was > 9 mg/mL.

In series [10], `CC1CS(=O)(=O)CCN1/N=C/c1ccc([N+](=O)[O-])o1` (stereo unspecified) [NIFURTIMOX] returned a viability at 48 h, 100 µM of 42%.

In [2], `CCc1nc(N)nc(N)c1-c1ccc(Cl)cc1` [PYRIMETHAMINE] had an inhibition at 100 µM of 50%. In series [7], this molecule came in with an IC50 of 100 µM.

In the case of `Nc1nc(N)c2cc(NCc3ccc(O)cc3)ccc2n1`, in series [2], the inhibition at 100 µM came to 0%. Also, the Kd was 1.02 µM in [3] and 2.4 µM in [5]. Further, the Retention_time in [4] was found to be 3.081 min. Also, the solubility in series [6] is 0.38 mg/mL (≈ 1350 µM).

In turn, “MEGLUMINE ANTIMONATE [listing 1 of 2 here]” gave an IC50 in series [11] of 183 µM.

`Nc1nc(N)c2cc(NCc3ccc([N+](=O)[O-])cc3)ccc2n1` returned an inhibition at 100 µM in [2] of 20%. Further, the Kd in series [3] worked out at 0.241 µM; in [5], 1.43 µM. The Retention_time in series [4] is 3.841 min. Moreover, the IC50 in series [7] is > 100 µM.

For “MEGLUMINE ANTIMONATE [listing 2 of 2 here]”, in series [2], the inhibition came out at 100%.

Consider `Nc1nc(N)c2cc(NCCn3c(C(F)(F)F)nc4cc(Cl)c(Cl)cc43)ccc2n1`, for which, in series [2], the inhibition at 100 µM turned out to be 0%. The same molecule gave a Kd in series [3] of 0.752 µM. The same molecule registered a Retention_time in series [4] of 3.188 min. This molecule returned a solubility in [6] of 0.51 mg/mL (≈ 1120 µM).

As a reminder, the inhibition is the percentage by which the read-out fell short of the control. A word on the Kd: it is the constant that tells how readily two partners part at equilibrium. Low readings indicate a tighter complex, high ones a looser complex. Usually solubility stands for the dissolved amount per volume that the medium holds. Low readings indicate a poorly soluble substance, high ones a readily soluble substance. Broadly, the IC50 is the point on the concentration scale where inhibition reaches its midpoint. Low values mean inhibition by little substance, high ones a need for much substance. In general, viability refers to a per cent measure of how many cells are alive, often set against a control. High values mean less harm to the cells, low ones more harm to the cells.
